Structures are written as SMILES. Active and inactive are the calls of the source. The rule behind the calls is not given here.

The nature of test [1]: Cytotoxicity against human H1299 cells assessed as cell growth at 100 uM after 48 hrs by MTT assay. The test is classed as functional. The note with it: NCI-H1299, 48 h, read-out: Activity. The method, boiled down:
(§1)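 H1299 non-small lung cancer cells were grown in RPMI 1640 with 10% FBS and penicillin/streptomycin at 37 °C in 5% CO2. About 2×10³ cells were seeded per well and held 24 h, then washed with PBS and given fresh medium. Compound, freshly dissolved in DMSO and diluted in complete medium, was added for 48 h. MTT was read at 550 nm after SDS/DMF lysis at 37 °C for 16 h. Values are from three experiments, untreated = 100%, ±SD.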
A general note: Formazan colour is commonly taken as a measure of viable cells.

Test [2] in a line: Inhibition of human TERT expression in H1299 cells at 10 uM after 24 hrs by secreted alkaline phosphatase reporter gene assay relative to control; values are per cent of control. The note with it: NCI-H1299.
The nature of test [3]: Cytotoxicity against human H1299 cells assessed as cell growth at 10 uM after 48 hrs by MTT assay. The note with it: NCI-H1299, 48 h, read-out: Activity. It is filed as functional. The essentials: as §1
The nature of test [4]: Cytotoxicity against human H1299 cells assessed as cell growth at 1 uM after 48 hrs by MTT assay. The conditions noted are these: NCI-H1299, 48 h, read-out: Activity. It is filed as functional. The method, boiled down:
as §1

Test [5] in a line: (§2) Inhibition of human telomerase in H1299 cell lysate compound incubated for 5 mins prior to telomerase extension by PCR-based telomeric repeat amplification protocol assay. The test is classed as cell-free. The essentials:
(§3)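 TRAP assay on telomerase-active H1299 cell extracts, with RNase A-treated extract as the negative control. Compound was preincubated with extract for 5 min at room temperature before the telomerase extension and PCR amplification. The initial screen used 10 µM, and IC50 came from a dose series.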

Test [6] deals with H1299. The description is as §2. The test is classed as cell-free. The method, boiled down: as §3
Test [7] has as its system H1299. As to the kind of experiment: Inhibition of human telomerase in H1299 cell lysate at 10 uM by PCR-based telomeric repeat amplification protocol assay. It is filed as cell-free. The method, boiled down: as §3
The nature of test [8]: Inhibition of human TERT expression in H1299 cells at 1 uM after 24 hrs by secreted alkaline phosphatase reporter gene assay relative to control; values are per cent of control. The note with it: NCI-H1299. For orientation: A reporter such as luciferase makes a cellular process visible.
The nature of test [9]: Inhibition of human TERT expression in H1299 cells at 100 uM after 24 hrs by secreted alkaline phosphatase reporter gene assay relative to control; values are per cent of control. The conditions noted are these: NCI-H1299.
Test [10] deals with H1299. In words: Inhibition of human telomerase in H1299 cell lysate compound incubated post-telomerase extension by PCR-based telomeric repeat amplification protocol assay. It is filed as cell-free. The method, boiled down: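 Modified TRAP assay (TRAP-M) to test for interference with Taq polymerase. Compound was added to H1299 extract reactions right after the telomerase extension step and before PCR amplification.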

Usually IC50 stands for the midpoint of a concentration-inhibition curve. Low readings indicate greater potency, high ones weaker potency. On to `CC(C)NCCC(=O)Nc1cccc2c1C(=O)c1c(NC(=O)CCNC(C)C)cccc1C2=O`, for which the growth at 100 µM in test [1] was determined as 14%. In addition, the level, % of control in test [2] was 16%; in test [8], 106%; in test [9] it was 0%. For the same compound, the growth at 10 µM in test [3] worked out at 29%. In addition, the growth at 1 µM in [4] came to 101%. The IC50 in [5] was found to be 3 µM. Further, the inhibition result in test [6] and in [10] was “Dose-dependent effect” each time. For the same compound, the inhibition result in test [7] is “Active”.

On to `O=C1c2c(O)ccc(O)c2C(=O)c2c(NCCNCCO)ccc(NCCNCCO)c21` [MITOXANTRONE], for which the growth at 100 µM in [1] is 0%. For the same compound, the level, % of control in [2] is 9%; in [8] it was 20%; in test [9], 7%. The growth at 10 µM in test [3] was 0%. The growth at 1 µM in test [4] was determined as 23%.

Regarding `COC(=O)[C@H](COC(C)(C)C)NCC(=O)Nc1cccc2c1C(=O)c1c(NC(=O)CN[C@@H](COC(C)(C)C)C(=O)OC)cccc1C2=O`, in test [1], the growth at 100 µM amounted to 91%. The level, % of control in test [2] is 94%; in test [8] it was 98%; in test [9], 98%. Besides, the growth at 10 µM in [3] was found to be 128%. Further, the growth at 1 µM in test [4] is 127%.

In the case of `CN(C)CCC(=O)Nc1cccc2c1C(=O)c1c(NC(=O)CCN(C)C)cccc1C2=O`, in [1], the growth at 100 µM is 11%. In addition, the level, % of control was determined as 20% in test [2], 87% in test [8] and 0% in [9]. Besides, the growth at 10 µM in test [3] was 24%. Moreover, in test [4], the growth at 1 µM came to 93%.

As for `CN(C)CCCCNCCC(=O)Nc1cccc2c1C(=O)c1c(NC(=O)CCNCCCCN(C)C)cccc1C2=O`, the growth at 100 µM in [1] was determined as 7%. The values for the level, % of control in test [2], in [8] and in [9] were 97%, 121% and 4%, respectively. For the same compound, the growth at 10 µM in test [3] came to 74%. Also, the growth at 1 µM in test [4] is 98%. In [5], this compound displayed an IC50 of 6 µM. Also, the inhibition result in test [6] and in [10] was “Dose-dependent effect” in each case. Besides, the inhibition result in [7] is “Active”.

As for `CN(C)CCCNCCC(=O)Nc1cccc2c1C(=O)c1c(NC(=O)CCNCCCN(C)C)cccc1C2=O`, the growth at 100 µM in [1] came out at 21%. Besides, the level, % of control in test [2] was found to be 95%; in test [8] it was 95%; in test [9] it was 20%. For the same compound, in test [3], the growth at 10 µM came to 105%. The growth at 1 µM in test [4] worked out at 122%.

Source of the values: ChEMBL document CHEMBL1949585, “Design, synthesis and evaluation of telomerase inhibitory, hTERT repressing, and anti-proliferation activities of symmetrical 1,8-disubstituted amidoanthraquinones” (Eur J Med Chem, 2012).
